Screens (PubChem BioAssay)
PKA-R1A act: activators of PKA-R1A complex; 340,000 compounds, 0.083% hits; AID 504707; activation, % at 11.4 µM; P00514+P68181; PKA-R1A dissociation, Cy5-IP20 fluorescence polarization; scaled: DMSO 0%, 113 µM cGMP 100%;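 active = percent activation above the mean of all tested compounds plus 3 SD, cut at about 19% in these data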;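 note: higher means more PKAc released from R1A so a rise in polarization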
PKA-R2B activ: activators of human PKA-R2B complex; PKA-R2B holoenzyme dissociation, Cy5-IP20 fluorescence polarization; R2B truncated from residue 108, S112A mutant; 0% DMSO only, 100% 113 µM cGMP; activation, % at 11.4 µM; 340,000 compounds, 0.079% hits;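 active = activation above a cutoff set at the mean over all compounds plus 3 SD, cut at about 18% in these data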;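 note: higher means more holoenzyme dissociation and a rise in polarization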
Target sequence (P31323 whole entry, looked up, other chains not shown, the tested form may be a part): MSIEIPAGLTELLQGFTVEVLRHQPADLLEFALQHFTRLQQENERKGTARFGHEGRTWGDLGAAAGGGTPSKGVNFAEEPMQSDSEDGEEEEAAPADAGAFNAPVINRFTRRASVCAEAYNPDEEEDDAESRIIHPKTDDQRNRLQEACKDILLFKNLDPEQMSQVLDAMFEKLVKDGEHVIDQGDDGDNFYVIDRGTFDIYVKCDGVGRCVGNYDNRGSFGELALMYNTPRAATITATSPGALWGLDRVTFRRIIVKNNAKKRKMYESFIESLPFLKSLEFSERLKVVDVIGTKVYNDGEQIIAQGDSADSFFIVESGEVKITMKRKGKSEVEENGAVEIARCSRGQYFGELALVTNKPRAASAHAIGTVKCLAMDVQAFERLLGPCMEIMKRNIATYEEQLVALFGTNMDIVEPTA
CXCR6 inh: CXCR6 (human) receptor inhibition | O00574 | CHO-K1 PathHunter CXCR6 beta-arrestin, luminescence | inhibition, % at 20 µM | 360,000 compounds, 0.36% hits | AID 602244; in the data active = inhibition above about 34%, passing the limit was not always enough;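 note: antagonist mode with CXCL16 agonist at 10 nM final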
CCR6 antagonist: CCR6 (human) receptor antagonism; AID 493098; 340,000 compounds, 0.49% hits; inhibition, % at 20 µM; CHO-K1 CCR6 PathHunter beta-arrestin, luminescence, CCL20-stimulated;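 active = compounds whose inhibition of the agonist-driven luminescence signal at 20 µM reaches about 50%, limit read from the data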;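 note: cells stimulated with CCL20 at 14 nM final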
APJ ag: APJ receptor agonism | CHO-K1 APJ PathHunter beta-arrestin, luminescence; 0% DMSO wells, 100% apelin | 330,000 compounds, 0.11% hits | P35414 | activation, % at 20 µM | AID 2520;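 active = activation more than six SD over the plate average, tested at 20 µM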
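Assay system – PathHunter CHO-K1 APJ (AGTRL-1) beta-arrestin reporter cells · Compound – one dose, 20 µM compound, 1% DMSO · Timing – compound 90 min 25 °C, reagent 1 h · Measured by – luminescence from split beta-galactosidase complementation, Galacton Star/Emerald II substrate · Measure – beta-arrestin recruitment to APJ as agonist activity, luminescent signal · Benchmarks – DMSO vs Apelin-13 10 nM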
APJ antagonist: blocks the human apelin receptor APJ; 330,000 compounds, 0.32% hits; inhibition, % at 20 µM; CHO-K1 APJ beta-arrestin complementation, luminescence; AID 2521;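 active = inhibition above about 40% at 20 µM, limit read from the data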;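 note: cells challenged with 10 nM apelin-13 agonist together with compound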
Numbers stand for hits; 0 = inactive; - = no result shown. A selection: hits, their analogues and other compounds. The true share with any hit is near 0.88%.

SMILES	PKA-R1A act	PKA-R2B activ	CXCR6 inh	CCR6 antagonist	APJ ag	APJ antagonist
CCN(CC)c1ccc(NC2=C(Cl)C(=O)c3ccccc3C2=O)cc1	0	0	0	57	-	-
CCOC(=O)[C@]12CCC=C1N(Cc1ccco1)C(=O)[C@H](CC(=O)N1CCN(C(=O)c3ccco3)CC1)C2	-	-	0	-	-	-
COc1ccc(C[C@H]2c3cc(O)c(OC)cc3CC[N+]2(C)[O-])cc1O (stereo not given in full)	0	0	0	59	0	0
CC1(NC(=O)NCc2ccccc2)CCS(=O)(=O)C1 (stereo not given)	0	0	0	0	0	0
CCCC(=O)NC1=C(Cl)C(=O)c2ccccc2C1=O	0	0	99	107	-	-
Cc1cc(N/N=C/c2ccc(O)cc2O)nc(-n2nc(C)cc2C)n1	0	0	92.1	93.0	-	-
O=C1C=CC(=O)N1c1ccc(-c2nc3ccccc3o2)cc1	0	0	60	-	-	-
Cc1ccc(-n2c(=O)c3ccc(C(=O)NCc4ccco4)cc3n(Cc3ccccc3C#N)c2=O)cc1	0	0	0	0	0	86
C=C(C)C(=O)Oc1ccc(N=Nc2ccc(C)cc2)ccc1=O	-	-	65	92	-	-
Fc1ccc(-c2nnc(-c3ccc4ccccc4c3)o2)cc1	0	0	0	0	-	-
CCOC(=O)[C@]12CCC=C1N(Cc1ccc3c(c1)OCO3)C(=O)[C@H](CC(=O)NCc1ccccc1)C2	-	-	0	-	-	-
COC(=O)[C@H]1C[C@@]2(O)CN(S(=O)(=O)c3ccc(C)cc3)C[C@@]2(OC(=O)NCC2CCCCC2)C[C@H]1C(=O)OC	0	0	0	-	-	-
CCCOc1ccc(C(=O)NNC(=S)NC(C)=O)cc1	0	0	0	0	0	0
CC(O)CC(=O)OC[C@]12CC[C@H]3[C@@](C)(CC[C@H]4C(C)(C)CCC[C@]34C)[C@@H]1CC(C1=CC(=O)OC1O)O2 (stereo not given in full)	-	-	0	-	-	-
CN1/C(=C/C=C/c2n(C)c3cc([N+](=O)[O-])c([N+](=O)[O-])cc3[n+]2C)C(C)(C)c2ccccc21	0	0	48.5	-	-	-
CC(=O)Nc1ccc(Nc2c3c4c(cccc4n(C)c2=O)C(=O)c2ccccc2-3)cc1	0	0	0	52	0	0
CCOc1ccc2nc(N3C(=O)CNC3=S)sc2c1	0	0	0	60	0	0
O=C(NN=C1c2ccccc2-c2ccccc21)c1cccc(Br)c1	0	0	46.5	0	0	0
COC(=O)/C=C\C(C#N)(C#N)N=Cc1ccc(OC)cc1	0	0	65	0	-	-
Cc1ccc(Cl)c2c1=NC(=O)C=2c1[nH]c(=S)[nH]c1O	0	0	0	0	0	41
COc1cc(C23CCCN(CCC(C(C)(C)C)C2)C32OCCO2)cc(OC)c1OC (stereo not given)	-	-	0	-	-	-
CCCCCCCCCCCCCCC[C@@H](O)[C@@H](N)CO	0	0	0	67.5	-	-
Cc1ccc(NC(=O)COC(=O)Cc2c[nH]c3ccccc23)cc1F	0	0	0	0	0	0
CCN1/C(=C/c2ccc3ccccc3[n+]2CCCS(=O)(=O)[O-])C=Cc2cc(C)ccc21	0	0	0	0	-	-
CCCOc1ccc(Cl)cc1/C=C1/C(=O)ON=C1C	0	0	0	0	0	0
SMILES	PKA-R1A act	PKA-R2B activ	CXCR6 inh	CCR6 antagonist	APJ ag	APJ antagonist
CC(OC(=O)C1=COCCO1)C(=O)Nc1cc(S(=O)(=O)N2CCCCC2)ccc1Cl (stereo not given)	0	0	0	0	0	0
NC(N)=N/N=C/c1cccc([N+](=O)[O-])c1O	0	0	0	0	0	0
O=C(O)c1cccc2c1/C(=N/Nc1ccc([N+](=O)[O-])cc1[N+](=O)[O-])c1ccccc1-2	0	0	0	52.6	0	0
CC(=O)OCCNc1cc(SCc2ccco2)c2nonc2c1[N+](=O)[O-]	0	0	50	75	-	-
O=C(Cn1nnc(-c2ccccc2)c1COc1ccc2ccccc2c1)NCC1CC1	-	-	0	-	-	-
CCOC(=O)[C@]12CCC=C1N(Cc1cccc3ccccc13)C(=O)[C@H](CC(=O)N1CCN(C(=O)c3ccco3)CC1)C2	-	-	0	-	-	-
CC(=NNc1nc2ccccc2s1)c1ncccn1	0	0	54	0	-	-
CCN(CC)c1ccc(/C=C2\CCC(/C=C(/C#N)C(=O)Nc3ccccc3F)=C2N2CCOCC2)cc1	0	0	44.9	102.0	-	-
CCN1/C(=C/c2cc[n+](C)cc2)C=Cc2cc(C)ccc21	0	0	0	57.1	-	-
COc1ccc(CC(Cc2ccc(OC)c(OC)c2)NC=O)cc1OC	0	0	0	-	-	-
Cc1ccccc1CS(=O)(=O)c1nnc([C@H](CC(C)C)NC(=O)OC(C)(C)C)o1	0	0	0	53	0	0
CCOC(=O)N1CCN(C(=O)CCNS(=O)(=O)c2ccc3c(c2)c(=O)n(C)c(=O)n3C)CC1	0	0	0	0	0	0
COc1ccc(C(=O)NC(=S)Nc2ccccc2N2CCCCC2)cc1[N+](=O)[O-]	0	0	0	72	0	0
CCCNC(=O)c1ccc2snnc2c1	0	0	0	0	0	0
O=C(CC(=O)c1ccccc1O)c1ccc(F)cc1	0	0	0	0	0	0
Cc1c(C(=O)Nc2nc3ccccc3[nH]2)oc2ccccc12	0	0	0	56	0	0
CCOC(=O)c1ccc(N=Cc2nc(-c3ccccc3)oc2OC(C)=O)cc1	0	0	0	50	0	0
CC(C)N=c1cc2n(-c3ccc(Cl)cc3)c3ccccc3nc-2cc1Nc1ccc(Cl)cc1	0	0	46	0	0	67
Cc1ccc(S(=O)c2snnc2C)cc1 (stereo not given)	0	0	0	0	0	0
COc1ccc(S(=O)(=O)N2CCOC2CNC(=O)C(=O)NCCCN2CCCC2=O)cc1OC (stereo not given)	0	0	0	-	-	-
c1ccc2sc(-n3cc(C4CCCCC4)nn3)nc2c1	-	-	0	-	-	-
Cc1ccc(NC(=O)Nc2nnc(Cc3ccc([N+](=O)[O-])cc3)s2)cc1	0	0	0	62	0	0
N/C(=N\OC(=O)c1ccc(Cl)c(Cl)c1)c1ccccn1	0	0	0	0	0	0
ON1C2CCCCC2N(O)C1c1c(F)c(F)c(F)c(F)c1F (stereo not given)	0	0	0	53	0	0
COc1ccccc1CN(CC(=O)NCc1ccco1)C(=O)CNS(=O)(=O)c1ccccc1	0	0	0	61	0	0
COc1c2ccccc2nn1C(C)C	-	-	0	-	-	-
Cc1cccc(NC(=S)NC(=O)c2cc(-c3ccccc3)nc3ccccc23)c1	0	0	0	0	0	0
Cc1cccc(C(O)c2ncc(-c3ccccc3)[nH]2)c1C (stereo not given)	-	-	0	-	-	-
O=C1/C(=C\c2cccc([N+](=O)[O-])c2O)SC(=S)N1Cc1ccccc1	0	0	46	64	-	-
COc1cccc(/C=N/Nc2ccc([N+](=O)[O-])cc2)c1O	0	0	0	0	0	0
